Measured values collected from several papers.
Each line is one published result; the experiments were not run side by side.
Target: G protein-coupled receptor kinase 4 (GRK4, Homo sapiens, UniProt P32298)

SMILES	observed	action	technique	concentration	measurement	result
O=C1Nc2ccc(Cl)cc2C1=Cc1cc(Cl)c(O)c(Cl)c1	cell-free assay	–	–	0.5 µM	remaining signal	108%
COc1cc2ncnc(Nc3ccc(Oc4ccccc4)cc3C)c2cc1OC	enzyme activity	inhibitor	–	1 µM	inhibition	-2%
COc1cc2c(N3CCN(C(=O)Nc4ccc(OC(C)C)cc4)CC3)ncnc2cc1OCCCN1CCCCC1	cell-free assay	–	–	0.5 µM	remaining signal	106%
CC(C)(C)c1nc(-c2cccc(NS(=O)(=O)c3c(F)cccc3F)c2F)c(-c2ccnc(N)n2)s1	enzyme activity	inhibitor	radiometric	1 µM	remaining activity	59%
Cc1sc(C(=O)NC2COC2)cc1-n1cc(NC(=O)Nc2c(F)cccc2Cl)cn1	enzyme activity	inhibitor	–	10 µM	remaining activity	113%
O=C(N[C@H]1CCCCC/C=C\C2C[C@@]2(C(=O)O)NC(=O)[C@@H]2C[C@@H](Oc3ccncc3)CN2C1=O)OC1CCCC1 (some centres unmarked)	binding	–	competition with immobilised ligand	1 µM	remaining binding	80%
Nc1ncnc2occ(-c3ccc(NC(=O)Nc4cc(C(F)(F)F)ccc4F)cc3)c12	cell-free assay	inhibitor	–	20 µM	remaining signal	89%
O=c1nc(-c2ccccn2)sc2ccccc12	binding	–	competition with immobilised ligand	1 µM	remaining binding	100%
CCN(CC)CCNC(=O)c1c(C)[nH]c(/C=C2\C(=O)Nc3ccc(F)cc32)c1C	cell-free assay	–	–	0.5 µM	remaining signal	75.8%
CC(C)(O)[C@H]1CC[C@H](Nc2ccc3ncc(-c4cccc(C(F)(F)F)c4)n3n2)CC1	enzyme activity	inhibitor	–	1 µM	remaining activity	96.5%
C[C@H](c1ccc(F)cc1)N(Cc1cccc(C(=O)O)c1)C(=O)c1cnc2ccccc2c1	cell-free assay	–	competition with immobilised ligand	1 µM	remaining binding	100%
CN(C)C1CCN(CC#Cc2nn(C3CCCC3)c3nc(NCc4ccccc4)ncc23)C1 (centres unmarked)	enzyme activity	inhibitor	FRET	10 µM	inhibition	-6%
O=C(Nc1cnn(-c2csc(C(=O)NC3COC3)c2)c1)Nc1ccccc1Cl	enzyme activity	inhibitor	–	5 µM	remaining activity	97%
CC(=O)N1CCC(c2ccc(C(=O)NC(=N)N)cc2C(F)(F)F)CC1	cell-free assay	–	competition with immobilised ligand	1 µM	remaining binding	100%
